In ChEMBL document CHEMBL2311265, “5'-Phosphate and 5'-phosphonate ester derivatives of (N)-methanocarba adenosine with in vivo cardioprotective activity” (J Med Chem, 2013):
In brackets after ≈: the same amount, converted by molar mass. Activity calls are given as the source filed them. No cut-off for these calls is given here.

Key:
Mus musculus [1] = experiment: Ex-vivo cardioprotective activity in BL6 mouse LAD ligation ischemic heart failure model assessed as left ventricular rate of pressure change in isolated heart at 10 uM, sc administered as infusion at 24 hrs post LAD ligation for 28 days (reference value: 6156 +/- 356 mmHg/s); format: functional
Procedure, shortened: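 LAD-ligated BL6 mice were infused via mini-osmotic pump with 10 µM in PBS pH 7.4 at 6 µL per day for 28 days. Isolated working hearts then ejected buffered perfusate against a constant 56 mmHg hydrostatic afterload, and LV +dP/dt was recorded. Mean ± SEM against vehicle-infused controls; one-way ANOVA with Newman-Keuls.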

Mus musculus [2] = species: Mus musculus; experiment: Agonist activity at P2XR receptor in wild type BL6 mouse cardiac ventricular myocytes assessed as increase in contraction shortening
Procedure, shortened: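 Adult wild-type murine cardiac ventricular myocytes; contraction shortening recorded at basal control, during drug exposure and after washout. Data are mean ± standard error (13 or 8 myocytes per agent).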

Mus musculus [3] = experiment: Ex-vivo cardioprotective activity in BL6 mouse LAD ligation ischemic heart failure model assessed as change in infarct size at 10 uM, sc administered as infusion at 24 hrs post LAD ligation for 28 days relative to control; format: functional, organism-based
Procedure, shortened: (§1)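 Permanent LAD ligation in 12-week-old WT BL6 mice under intraperitoneal ketamine (100 mg/kg) and xylazine (10 mg/kg). Starting within 24 h, agents in PBS pH 7.4 at 10 µM were infused by mini-osmotic pump at 6 µL per d for 28 d. Controls were vehicle-infused WT mice and cardiac P2X4R-overexpressing transgenic mice. Infarct size was taken after heart-function measurement, from formalin-fixed, paraffin 4-µm Masson's trichrome sections, as infarct length over endocardial plus epicardial circumference. One-way ANOVA with Newman-Keuls test.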

Mus musculus [4] = experiment: Cardioprotective activity in BL6 mouse LAD ligation ischemic heart failure model assessed as fractional shortening at 10 uM, sc administered as infusion at 24 hrs post LAD ligation for 28 days by echocardiography (reference value: 17.33 +/- 1.36%); format: functional
Mus musculus [5] = experiment: Cardioprotective activity in BL6 mouse LAD ligation ischemic heart failure model assessed as change in infarct size at 10 uM, sc administered as infusion at 24 hrs post-LAD ligation for 1 month relative to control; format: functional, organism-based; procedure, shortened: as §1
[6] = Aqueous solubility of the compound after 1 hr; format: physicochemical; details: buffer
Procedure, shortened: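 Excess solid stirred in water, supernatant removed and lyophilized; solubility calculated from the mass of solid recovered.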

Liver microsomes = experiment: Metabolic stability of the compound in rat liver microsomes by HPLC analysis; format: ADME, Microsome
Procedure, shortened: (§2)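 Incubation with mouse or rat liver microsomes at 37°C for 24 h, and checked for hydrolysis.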

Plasma = experiment: Metabolic stability of the compound in rat plasma at 1.09 mM by HPLC analysis; format: ADME, cell-free; details: 1090 µM
Procedure, shortened: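 Incubation with rat plasma at 37°C for 24 h, and checked for hydrolysis.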

[7] = Chemical stability of the compound in aqueous medium at pH 1 at 50 degC after 24 hrs by HPLC analysis; format: physicochemical; details: buffer, pH 1, 24 h
Procedure, shortened: (§3)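 Incubation for 24 h in aqueous medium at pH 1 or pH 11, 50°C, and checked for hydrolysis.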

Mus musculus [8] = experiment: Cardioprotective activity in mouse overexpressing clasequestrin assessed as increase in LV posterior wall thickness during diastole at 10 uM, sc administered as infusion for 2 weeks relative to control; format: functional, organism-based
Procedure, shortened: (§4)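 CSQ-overexpressing mice with heart failure, 2-week infusion (n=5). Outcome is LV septal and posterior wall thickness versus normal-saline-infused CSQ mice. Values are mean ± standard error.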

[9] = Chemical stability of the compound in aqueous medium at pH 11 at 50 degC after 24 hrs by HPLC analysis; format: physicochemical; details: buffer, pH 11, 24 h; procedure, shortened: as §3
Mus musculus [10] = experiment: Cardioprotective activity in mouse overexpressing clasequestrin assessed as increase in LV posterior wall thickness during systole at 10 uM, sc administered as infusion for 2 weeks relative to control; format: functional, organism-based; procedure, shortened: as §4
Mus musculus [11] = experiment: Cardioprotective activity in mouse overexpressing clasequestrin assessed as increase in LV septal wall thickness during systole at 10 uM, sc administered as infusion for 2 weeks relative to control; format: functional, organism-based; procedure, shortened: as §4
Liver = experiment: Metabolic stability of the compound in mouse liver microsomes by HPLC analysis; format: ADME, Microsome; procedure, shortened: as §2
Mus musculus [12] = experiment: Cardioprotective activity in mouse overexpressing clasequestrin assessed as increase in fractional shortening at 10 uM, sc administered as infusion for 2 weeks relative to control; format: functional, organism-based
Mus musculus [13] = experiment: Cardioprotective activity in mouse overexpressing clasequestrin assessed as prevention of LV wall thinning at 10 uM, sc administered as infusion for 2 weeks; format: functional, organism-based; procedure, shortened: as §4
Mus musculus [14] = experiment: Cardioprotective activity in mouse overexpressing clasequestrin assessed as LV posterior wall thickness at 10 uM, sc administered as infusion for 2 weeks (reference value: 0.45 +/- 0.007 mm); format: functional
Mus musculus [15] = experiment: Cardioprotective activity in mouse overexpressing clasequestrin assessed as LV septal wall thickness at 10 uM, sc administered as infusion for 2 weeks (reference value: 0.45 +/- 0.007 mm); format: functional
Mus musculus [16] = experiment: Cardioprotective activity in mouse overexpressing clasequestrin assessed as increase in fractional shortening at 3.3 uM, sc administered as infusion for 2 weeks relative to control; format: functional, organism-based

Nc1nc(Cl)nc2c1ncn2[C@@H]1C2CC2(COP(=O)(O)O)[C@@H](O)[C@H]1O (single isomer, unassigned)
Activity (Mus musculus [1]): 6508 mmHg/s | Activity (Mus musculus [2]): Active | Activity (Mus musculus [3]): inactive | Activity (Mus musculus [4]): 22.14% | Activity (Mus musculus [5]): inactive

CCOP(=O)(C[C@@]12C[C@@H]1[C@@H](n1cnc3c(N)nc(Cl)nc31)[C@H](O)[C@@H]2O)OCC
Activity (Mus musculus [1]): 5946 mmHg/s | Activity (Mus musculus [3]): inactive | Activity (Mus musculus [5]): inactive | solubility [6]: 60 mM (≈ 25.9 mg/mL)

[2H]C([2H])(OP(=O)(O)O)[C@@]12C[C@@H]1[C@@H](n1cnc3c(N)nc(Cl)nc31)[C@H](O)[C@@H]2O
Activity (Mus musculus [4]): 23.06%

CC(C)(C)OP(=O)(OC[C@@]12C[C@@H]1[C@@H](n1cnc3c(N)nc(Cl)nc31)[C@H](O)[C@@H]2O)OC(C)(C)C
Activity (Mus musculus [1]): 6681 mmHg/s | Activity (Mus musculus [3]): inactive | Activity (Mus musculus [4]): 24.07% | Activity (Mus musculus [5]): inactive

Nc1nc(Cl)nc2c1ncn2[C@H]1[C@H](O)[C@H](O)[C@]2(COP(=O)(O)O)C[C@H]12
Activity (Mus musculus [5]; tested as the 2H-labelled form): inactive

CCOP(=O)(OCC)OC[C@@]12C[C@@H]1[C@@H](n1cnc3c(N)nc(Cl)nc31)[C@H](O)[C@@H]2O
Activity (Mus musculus [1]): 6711 mmHg/s | Activity (Mus musculus [3]): inactive | Activity (Mus musculus [4]): 24.71% | Activity (Mus musculus [5]): inactive | Activity (Mus musculus [5]; tested as the 2H-labelled form): inactive

CCOP(=S)(OCC)SC[C@@]12C[C@@H]1[C@@H](n1cnc3c(N)nc(Cl)nc31)[C@H](O)[C@@H]2O
Activity (Mus musculus [4]): 24.76% | Activity (Mus musculus [5]): inactive

CCOP(=O)(OCC)SC[C@@]12C[C@@H]1[C@@H](n1cnc3c(N)nc(Cl)nc31)[C@H](O)[C@@H]2O
Activity (Mus musculus [4]): 24.31% | Activity (Mus musculus [5]): inactive

[2H]C([2H])(OP(=O)(OCC)OCC)[C@@]12C[C@@H]1[C@@H](n1cnc3c(N)nc(Cl)nc31)[C@H](O)[C@@H]2O
Activity (Mus musculus [4]): 21.48%

CC(C)OP(=O)(OC[C@@]12C[C@@H]1[C@@H](n1cnc3c(N)nc(Cl)nc31)[C@H](O)[C@@H]2O)OC(C)C
Activity (Mus musculus [4]): 25.77% | Activity (Mus musculus [5]): inactive

CCOP(=S)(OCC)OC[C@@]12C[C@@H]1[C@@H](n1cnc3c(N)nc(Cl)nc31)[C@H](O)[C@@H]2O
Activity (Mus musculus [5]): inactive

CC(C)OP(=O)(CC[C@@]12C[C@@H]1[C@@H](n1cnc3c(N)nc(Cl)nc31)[C@H](O)[C@@H]2O)OC(C)C
Stability (Liver microsomes): Stable | Stability (Plasma): Stable | Stability [7]: Stable | Activity (Mus musculus [8]): Active | Stability [9]: Stable | solubility [6]: 7.25 mM (≈ 3.44 mg/mL) | Activity (Mus musculus [10]): Active | Activity (Mus musculus [11]): Active | Stability (Liver): Stable

Nc1nc(I)nc2c1ncn2[C@H]1[C@H](O)[C@H](O)[C@]2(CP(=O)(O)O)C[C@H]12
Activity (Mus musculus [1]): 6581 mmHg/s | Activity (Mus musculus [3]): inactive | Activity (Mus musculus [12]): inactive | Activity (Mus musculus [5]): inactive | Activity (Mus musculus [13]): inactive

CCOP(=O)(C[C@@]12C[C@@H]1[C@@H](n1cnc3c(N)nc(I)nc31)[C@H](O)[C@@H]2O)OCC
Activity (Mus musculus [4]): 23.05% | Activity (Mus musculus [5]): inactive

Nc1nc(Cl)nc2c1ncn2[C@H]1[C@H](O)[C@H](O)[C@]2(CSP(=O)(O)O)C[C@H]12
Activity (Mus musculus [1]): 6553 mmHg/s | Activity (Mus musculus [3]): inactive | Activity (Mus musculus [14]): 0.493 mm | Activity (Mus musculus [5]): inactive | Activity (Mus musculus [15]): 0.492 mm

Nc1nc(Cl)nc2c1ncn2[C@H]1[C@H](O)[C@H](O)[C@]2(CCP(=O)(O)O)C[C@H]12
Activity (Mus musculus [2]): Active | Activity (Mus musculus [12]): Active | Activity (Mus musculus [16]): Active
